According to ChEMBL document CHEMBL1649412, “Discovery and SAR of 5-(3-chlorophenylamino)benzo[c][2,6]naphthyridine-8-carboxylic acid (CX-4945), the first clinical stage inhibitor of protein kinase CK2 for the treatment of cancer” (J Med Chem, 2011):
One block for each molecule: values may come before it.

Legend:
[1] = Inhibition of CK2 assessed as inhibition of [gamma32P]GTP incorporation into substrate by liquid scintillation counting
LNCaP = experiment: Antiproliferative activity against human LNCAP cells after 4 days by alamar blue assay; format: functional, cell-based; conditions: 96 h
BXPC-3 = experiment: Antiproliferative activity against human BxPC3 cells after 4 days by alamar blue assay; format: functional, cell-based; conditions: BXPC-3, 96 h
A549 = experiment: Antiproliferative activity against human A549 cells after 4 days by alamar blue assay; format: functional, cell-based; conditions: A549, 96 h
[2] = Antiproliferative activity against human H1299 cells after 4 days by alamar blue assay; format: functional, cell-based; conditions: NCI-H1299, 96 h
K562 = experiment: Antiproliferative activity against human K562 cells after 4 days by alamar blue assay; format: functional, cell-based; conditions: K562, 96 h
MCF7 = experiment: Antiproliferative activity against human MCF7 cells after 4 days by alamar blue assay; format: functional, cell-based; conditions: MCF7, 96 h
A-375 = experiment: Antiproliferative activity against human A375 cells after 4 days by alamar blue assay; format: functional, cell-based; conditions: A-375, 96 h
Cytochrome P450 1A2 = Cytochrome P450 1A2 (Homo sapiens, UniProt P05177); experiment: Inhibition of CYP1A2; format: ADME
Cytochrome P450 2C9 = Cytochrome P450 2C9 (Homo sapiens, UniProt P11712); experiment: Inhibition of CYP2C9; format: ADME
Cytochrome P450 2C19 = Cytochrome P450 2C19 (Homo sapiens, UniProt P33261); experiment: Inhibition of CYP2C19; format: ADME
Cytochrome P450 2D6 = Cytochrome P450 2D6 (Homo sapiens, UniProt P10635); experiment: Inhibition of CYP2D6; format: ADME
Cytochrome P450 3A4 = Cytochrome P450 3A4 (Homo sapiens, UniProt P08684); experiment: Inhibition of CYP3A4; format: ADME
[3] = target: Voltage-gated inwardly rectifying potassium channel KCNH2 (Homo sapiens, UniProt Q12809); experiment: Inhibition of human ERG at 0.1 to 10 uM by patch clamp technique
[4] = Clearance in ICR mouse at 5 mg/kg, iv and […] mg/kg, po by LC-MS/MS analysis; format: ADME, organism-based; conditions: in vivo
[5] = Elimination half life in ICR mouse at 5 mg/kg, iv and 25 mg/kg, po by LC-MS/MS analysis; format: ADME, organism-based; conditions: in vivo
[6] = AUC in ICR mouse at 25 mg/kg, po by LC-MS/MS analysis; format: ADME, organism-based; parameters: dose 25 mg/kg, route oral; conditions: plasma
In short: (§1)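 Single iv and po doses to overnight-fasted ICR mice, SD rats and beagle dogs; sodium salt in 25 mM sodium phosphate buffer (rodents), sodium-salt powder in capsules (dogs po). Three animals per route per species (four for one). Serial blood sampling to 24 h (mouse, dog) or 48 h (rat); plasma by LC-MS/MS; parameters by noncompartmental analysis.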

[7] = Oral bioavailability in ICR mouse at 25 mg/kg by LC-MS/MS analysis; format: ADME, organism-based; conditions: in vivo; in short: as §1
[8] = Clearance in Sprague-Dawley rat at 5.2 mg/kg, iv and 10.5 mg/kg, po by LC-MS/MS analysis; format: ADME, organism-based; conditions: in vivo; in short: as §1
[9] = Elimination half life in Sprague-Dawley rat at 5.2 mg/kg, iv and 10.5 mg/kg, po by LC-MS/MS analysis; format: ADME, organism-based; conditions: in vivo
In short: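 Overnight-fasted SD rats, 3 per route, single iv or oral dose of sodium salt in 25 mM sodium phosphate buffer. Blood was drawn at 0.08–48 h (iv) or 0.25–48 h (po). Plasma was stored at −80 °C, measured by LC-MS/MS, and analysed noncompartmentally.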

[10] = AUC in Sprague-Dawley rat at 10.5 mg/kg, po by LC-MS/MS analysis; format: ADME, organism-based; parameters: dose 10.5 mg/kg, route oral; conditions: plasma; in short: as §1
[11] = Oral bioavailability in Sprague-Dawley rat at 10.5 mg/kg, po by LC-MS/MS analysis; format: ADME, organism-based; conditions: in vivo; in short: as §1
[12] = Clearance in Beagle dog at 1.9 mg/kg, iv and […] mg/kg, po by LC-MS/MS analysis; format: ADME, organism-based, Canis lupus familiaris; conditions: in vivo
[13] = Elimination half life in Beagle dog at 1.9 mg/kg, iv and 8.2 mg/kg, po by LC-MS/MS analysis; format: ADME, organism-based, Canis lupus familiaris; conditions: in vivo
In short: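 Overnight-fasted beagle dogs, 3 per route, single iv or oral dose. The iv dose was 25n sodium salt in 25 mM sodium phosphate buffer; the oral dose was sodium salt in filled capsules. Blood was drawn at 0.08–24 h (iv) or 0.25–24 h (po). Plasma was stored at −80 °C, measured by LC-MS/MS, and analysed noncompartmentally.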

[14] = AUC in Beagle dog at 8.2 mg/kg, po by LC-MS/MS analysis; format: ADME, organism-based, Canis lupus familiaris; parameters: dose 8.2 mg/kg, route oral; conditions: plasma; in short: as §1
[15] = Oral bioavailability in Beagle dog at 8.2 mg/kg by LC-MS/MS analysis; format: ADME, organism-based, Canis lupus familiaris; conditions: in vivo; in short: as §1
PC-3 [16] = experiment: Antitumor activity against human PC3 cells xenografted in athymic mouse assessed as tumor growth inhibition at 25 mg/kg, po BID; format: functional; conditions: read-out: TGI
PC-3 [17] = experiment: Antitumor activity against human PC3 cells xenografted in athymic mouse assessed as tumor growth inhibition at 50 mg/kg, po BID; format: functional; conditions: read-out: TGI
PC-3 [18] = experiment: Antitumor activity against human PC3 cells xenografted in athymic mouse assessed as tumor growth inhibition at 75 mg/kg, po BID; format: functional; conditions: read-out: TGI
Mus musculus = experiment: Toxicity in athymic mouse xenografted with human PC3 assessed as change in body weight at 25 to 75 mg/kg, po BID; format: organism-based; parameters: dose 25-75 mg/kg, route oral; conditions: in vivo
In short: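 PC3 cells injected subcutaneously into right hind flank of nude mice; at 150-200 mm3 randomized, 10 per group. Sodium salt in 25 mM NaH2PO4 buffer given by oral gavage twice daily at 25, 50 and 75 mg/kg; body weights measured twice weekly versus vehicle-treated controls.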

PC-3 [19] = experiment: cells; conditions: Homo sapiens, PC-3, 96 h
MIA PaCa-2 = experiment: cells; conditions: Homo sapiens, MIA PaCa-2, 96 h
Jurkat = experiment: cells; conditions: Homo sapiens, 96 h
cells = conditions: Homo sapiens, Hs-578T, 96 h
HCT-116 = experiment: cells; conditions: Homo sapiens, HCT-116, 96 h
Casein kinase II = Casein kinase II (Homo sapiens, UniProt P19784+P67870+P68400); experiment: Inhibition of human recombinant CK2 assessed as inhibition of [gamma33P]ATP incorporation into substrate by […]; format: protein-complex assay
[20] = target: Poly [ADP-ribose] polymerase 1 (Homo sapiens, UniProt P09874); conditions: 1 uM
MDA-MB-231 = experiment: Antiproliferative activity against human MDA-MB-231 cells after 4 days by alamar blue assay; format: functional, cell-based; conditions: MDA-MB-231, 96 h

Chain of Casein kinase II (P67870 whole entry): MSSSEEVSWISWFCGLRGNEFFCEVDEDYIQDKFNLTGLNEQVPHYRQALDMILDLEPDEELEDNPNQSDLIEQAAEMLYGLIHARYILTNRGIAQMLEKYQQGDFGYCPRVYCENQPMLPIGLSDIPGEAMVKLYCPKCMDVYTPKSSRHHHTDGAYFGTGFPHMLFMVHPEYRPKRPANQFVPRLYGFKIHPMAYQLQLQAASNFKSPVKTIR
Chain of Casein kinase II (P68400 whole entry): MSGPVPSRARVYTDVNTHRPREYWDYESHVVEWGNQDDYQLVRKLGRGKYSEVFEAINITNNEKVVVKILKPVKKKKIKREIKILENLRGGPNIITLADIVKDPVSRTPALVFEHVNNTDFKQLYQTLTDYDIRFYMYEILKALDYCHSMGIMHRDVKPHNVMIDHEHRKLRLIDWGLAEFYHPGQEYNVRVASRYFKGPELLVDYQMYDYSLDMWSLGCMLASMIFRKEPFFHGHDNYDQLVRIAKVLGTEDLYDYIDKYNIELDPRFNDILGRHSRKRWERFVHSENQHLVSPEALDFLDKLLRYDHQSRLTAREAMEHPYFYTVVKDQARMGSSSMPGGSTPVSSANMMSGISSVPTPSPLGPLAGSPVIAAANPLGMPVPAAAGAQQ
Chain of Casein kinase II (P19784 whole entry): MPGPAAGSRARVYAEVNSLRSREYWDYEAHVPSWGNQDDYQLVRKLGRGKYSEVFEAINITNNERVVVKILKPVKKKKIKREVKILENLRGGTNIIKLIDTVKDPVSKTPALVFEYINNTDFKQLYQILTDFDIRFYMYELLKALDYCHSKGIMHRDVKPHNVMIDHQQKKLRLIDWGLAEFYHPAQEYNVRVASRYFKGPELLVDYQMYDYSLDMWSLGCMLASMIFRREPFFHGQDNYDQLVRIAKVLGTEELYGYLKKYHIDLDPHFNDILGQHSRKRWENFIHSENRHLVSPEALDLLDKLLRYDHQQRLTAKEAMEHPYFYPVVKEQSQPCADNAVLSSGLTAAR
Chain of Poly [ADP-ribose] polymerase 1 (P09874 whole entry): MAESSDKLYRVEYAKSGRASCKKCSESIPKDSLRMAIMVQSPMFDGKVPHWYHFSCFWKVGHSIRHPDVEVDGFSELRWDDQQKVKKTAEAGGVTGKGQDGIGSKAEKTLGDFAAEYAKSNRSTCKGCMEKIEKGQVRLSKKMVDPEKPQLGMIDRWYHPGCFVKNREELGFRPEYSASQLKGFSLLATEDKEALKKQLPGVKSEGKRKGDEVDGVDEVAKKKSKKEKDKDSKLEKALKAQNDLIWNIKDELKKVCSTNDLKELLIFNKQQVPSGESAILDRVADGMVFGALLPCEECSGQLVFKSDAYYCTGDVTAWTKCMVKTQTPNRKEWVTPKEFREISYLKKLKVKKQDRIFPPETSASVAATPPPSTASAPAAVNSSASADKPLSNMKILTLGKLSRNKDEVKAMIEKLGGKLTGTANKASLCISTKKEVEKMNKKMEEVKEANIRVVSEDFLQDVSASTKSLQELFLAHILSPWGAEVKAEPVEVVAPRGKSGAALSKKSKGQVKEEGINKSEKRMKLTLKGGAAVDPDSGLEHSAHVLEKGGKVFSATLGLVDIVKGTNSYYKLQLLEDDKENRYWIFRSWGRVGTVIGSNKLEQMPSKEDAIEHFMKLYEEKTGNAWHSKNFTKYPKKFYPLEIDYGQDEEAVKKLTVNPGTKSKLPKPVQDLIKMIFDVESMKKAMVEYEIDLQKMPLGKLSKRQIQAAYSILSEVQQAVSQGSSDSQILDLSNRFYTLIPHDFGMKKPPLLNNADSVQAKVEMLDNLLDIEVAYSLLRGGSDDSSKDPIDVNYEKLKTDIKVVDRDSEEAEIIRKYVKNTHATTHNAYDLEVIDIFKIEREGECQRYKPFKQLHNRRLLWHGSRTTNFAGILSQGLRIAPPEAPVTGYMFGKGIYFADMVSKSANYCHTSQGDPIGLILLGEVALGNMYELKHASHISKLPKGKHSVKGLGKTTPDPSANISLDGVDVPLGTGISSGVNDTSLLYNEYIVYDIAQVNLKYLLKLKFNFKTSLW
Chain of Cytochrome P450 2D6 (P10635 whole entry): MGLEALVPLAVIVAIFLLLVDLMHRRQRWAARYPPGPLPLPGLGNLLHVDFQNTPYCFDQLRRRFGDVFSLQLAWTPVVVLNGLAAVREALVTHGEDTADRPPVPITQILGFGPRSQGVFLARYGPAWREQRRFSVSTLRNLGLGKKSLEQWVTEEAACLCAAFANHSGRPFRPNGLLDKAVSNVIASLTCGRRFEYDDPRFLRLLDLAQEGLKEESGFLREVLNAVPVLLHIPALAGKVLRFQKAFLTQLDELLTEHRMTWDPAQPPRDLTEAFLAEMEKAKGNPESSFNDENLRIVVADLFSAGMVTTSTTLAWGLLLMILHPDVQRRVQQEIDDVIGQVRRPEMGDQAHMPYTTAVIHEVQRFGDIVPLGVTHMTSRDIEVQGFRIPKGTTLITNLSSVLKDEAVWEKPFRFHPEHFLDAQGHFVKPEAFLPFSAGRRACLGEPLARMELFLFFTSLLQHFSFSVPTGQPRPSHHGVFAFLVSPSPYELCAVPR
Chain of Cytochrome P450 2C9 (P11712 whole entry): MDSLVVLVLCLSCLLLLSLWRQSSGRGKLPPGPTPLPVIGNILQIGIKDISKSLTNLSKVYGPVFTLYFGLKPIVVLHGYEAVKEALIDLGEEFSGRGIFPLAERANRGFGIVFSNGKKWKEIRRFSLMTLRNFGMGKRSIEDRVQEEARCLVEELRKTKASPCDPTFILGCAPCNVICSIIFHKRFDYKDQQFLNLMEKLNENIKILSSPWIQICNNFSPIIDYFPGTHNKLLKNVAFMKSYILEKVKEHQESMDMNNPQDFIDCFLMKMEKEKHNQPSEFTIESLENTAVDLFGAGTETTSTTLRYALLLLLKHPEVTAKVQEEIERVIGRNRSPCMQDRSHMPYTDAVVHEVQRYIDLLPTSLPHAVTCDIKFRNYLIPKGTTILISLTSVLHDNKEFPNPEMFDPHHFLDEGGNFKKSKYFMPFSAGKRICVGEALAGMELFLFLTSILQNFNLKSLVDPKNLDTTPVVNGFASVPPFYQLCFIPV
Chain of Cytochrome P450 2C19 (P33261 whole entry): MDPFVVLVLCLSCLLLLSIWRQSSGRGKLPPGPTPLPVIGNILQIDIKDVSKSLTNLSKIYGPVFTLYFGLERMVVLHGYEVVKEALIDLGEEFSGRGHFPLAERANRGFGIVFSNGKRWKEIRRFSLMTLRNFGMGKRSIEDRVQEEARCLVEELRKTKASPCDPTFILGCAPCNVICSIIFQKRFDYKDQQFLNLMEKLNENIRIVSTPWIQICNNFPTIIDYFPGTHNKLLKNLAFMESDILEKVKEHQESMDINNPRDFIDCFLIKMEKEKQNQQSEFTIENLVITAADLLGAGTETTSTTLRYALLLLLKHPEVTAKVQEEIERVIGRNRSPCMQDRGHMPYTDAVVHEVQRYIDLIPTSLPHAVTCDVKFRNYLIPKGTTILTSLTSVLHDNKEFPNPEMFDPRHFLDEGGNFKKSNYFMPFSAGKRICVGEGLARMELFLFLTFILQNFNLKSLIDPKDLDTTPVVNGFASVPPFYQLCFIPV
Chain of Cytochrome P450 3A4 (P08684 whole entry): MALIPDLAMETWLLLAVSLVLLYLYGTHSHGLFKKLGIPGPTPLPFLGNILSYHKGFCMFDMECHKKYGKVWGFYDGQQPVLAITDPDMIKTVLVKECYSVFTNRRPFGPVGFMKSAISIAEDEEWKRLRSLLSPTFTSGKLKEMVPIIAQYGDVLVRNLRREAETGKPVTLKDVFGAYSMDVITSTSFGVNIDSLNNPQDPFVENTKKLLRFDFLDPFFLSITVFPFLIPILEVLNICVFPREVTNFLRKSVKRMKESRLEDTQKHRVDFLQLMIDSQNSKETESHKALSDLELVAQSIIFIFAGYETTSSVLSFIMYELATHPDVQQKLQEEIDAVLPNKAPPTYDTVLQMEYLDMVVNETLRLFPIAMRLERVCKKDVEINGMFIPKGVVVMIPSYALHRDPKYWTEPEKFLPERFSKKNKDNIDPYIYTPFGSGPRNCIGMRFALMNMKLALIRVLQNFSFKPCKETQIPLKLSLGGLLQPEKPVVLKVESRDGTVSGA
Chain of Cytochrome P450 1A2 (P05177 whole entry): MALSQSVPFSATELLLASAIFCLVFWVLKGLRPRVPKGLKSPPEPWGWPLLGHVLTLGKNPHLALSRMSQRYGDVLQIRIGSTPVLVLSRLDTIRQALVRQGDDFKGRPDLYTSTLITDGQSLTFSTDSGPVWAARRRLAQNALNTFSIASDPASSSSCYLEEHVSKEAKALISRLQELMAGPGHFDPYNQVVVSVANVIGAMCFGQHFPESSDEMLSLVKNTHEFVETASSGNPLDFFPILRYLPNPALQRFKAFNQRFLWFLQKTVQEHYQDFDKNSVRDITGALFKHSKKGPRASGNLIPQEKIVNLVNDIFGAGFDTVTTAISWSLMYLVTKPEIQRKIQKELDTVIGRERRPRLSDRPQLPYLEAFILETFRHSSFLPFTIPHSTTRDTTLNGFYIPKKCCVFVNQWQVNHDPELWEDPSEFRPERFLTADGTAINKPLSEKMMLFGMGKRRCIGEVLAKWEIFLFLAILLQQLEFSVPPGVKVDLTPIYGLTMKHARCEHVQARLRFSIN

Compound: OC[C@H]1O[C@@H](n2cnc3cc(Cl)c(Cl)cc32)[C@H](O)[C@@H]1O [DICHLORORIBOBENZIMIDAZOLE]
- IC50 [1]: 15 µM

Compound: O=C(O)c1ccc2c(c1)nc(Nc1cccc(Cl)c1)c1ccncc12 [SILMITASERTIB]
- IC50 (LNCaP): 4.7 µM
- IC50 (BXPC-3): 4.4 µM
- IC50 (A549): 3 µM
- IC50 [2]: 2.4 µM
- IC50 (K562): 5.3 µM
- IC50 (MCF7): 8.9 µM
- IC50 (A-375): 3.9 µM
- inhibition (INH) (Cytochrome P450 1A2): Not Active
- inhibition (INH) (Cytochrome P450 2C9): Not Active
- inhibition (INH) (Cytochrome P450 2C19): Not Active
- inhibition (INH) (Cytochrome P450 2D6): Not Active
- inhibition (INH) (Cytochrome P450 3A4): Not Active
- inhibition (INH) [3]: < 10%
- clearance [4]: 41.7 mL/min/kg
- half-life [5]: 5 h
- AUC [6]: 2010 ng·h/mL
- bioavailability [7]: 20%
- clearance [8]: 1.67 mL/min/kg
- half-life [9]: 11.6 h
- AUC [10]: 42300 ng·h/mL
- bioavailability [11]: 48%
- clearance [12]: 11.7 mL/min/kg
- half-life [13]: 8.3 h
- AUC [14]: 5650 ng·h/mL
- bioavailability [15]: 51%
- inhibition in vivo at 25 mg/kg (PC-3 [16]): 19%
- inhibition in vivo at 50 mg/kg (PC-3 [17]): 40%
- inhibition in vivo at 75 mg/kg (PC-3 [18]): 86%
- Activity (Mus musculus): Non-toxic
- IC50 (PC-3 [19]): 2.1 µM
- IC50 (MIA PaCa-2): 1.1 µM
- IC50 (Jurkat): 2.5 µM
- IC50 (cells): 13.1 µM
- IC50 (HCT-116): 2.2 µM

Compound: CC(C)OCCNc1nc2cc(C(=O)O)ccc2c2cnccc12
- IC50 (Casein kinase II): 0.011 µM

Compound: O=C(O)c1ccc2c(c1)nc(NCCCO)c1ccsc12
- inhibition [20]: 12%

Compound: O=C(O)c1ccc2c(c1)nc(Nc1cccc(Cl)c1)c1nccnc12
- IC50 (Casein kinase II): 0.22 µM

Compound: O=C(O)c1ccc2c(c1)nc(Nc1cccc(Cl)c1)c1ncccc12
- IC50 (Casein kinase II): > 0.5 µM

Compound: O=C(O)c1ccc2c3sccc3c(=O)n(CCCO)c2c1
- inhibition [20]: 21%

Compound: Cc1c(C(=O)O)ccc2c1nc(Nc1cccc(Cl)c1)c1ccncc12
- IC50 (Casein kinase II): 0.006 µM

Second part, led by results:

- IC50 (Casein kinase II): 0.019 µM
Compound: O=C(O)c1ccc2c(c1)nc(Nc1cccc(Oc3ccccc3)c1)c1ccncc12

- IC50 (Casein kinase II): > 0.5 µM
Compound: O=C(O)c1cccc2c1nc(Nc1cccc(Cl)c1)c1ccncc12

- IC50 (A549): 16.7 µM
- IC50 (K562): > 10 µM
- IC50 (PC-3 [19]): 9.2 µM
- IC50 (MIA PaCa-2): 6 µM
- IC50 (Jurkat): 3.2 µM
- IC50 (cells): 5.9 µM
- IC50 (HCT-116): 7.6 µM
Compound: O=C(O)c1ccc2c(c1)nc(Nc1cccc(F)c1)c1ccncc12
- IC50 [2]: 8.3 µM

- IC50 (Casein kinase II): > 0.5 µM
Compound: O=C(O)c1ccc2c(c1)nc(Nc1cccc(Cl)c1)c1cccnc12

- IC50 (LNCaP): 15.5 µM
- IC50 (BXPC-3): 3.6 µM
- IC50 (A549): > 50 µM
- IC50 (K562): 9.2 µM
- IC50 (MCF7): 41 µM
- IC50 (MDA-MB-231): 28.7 µM
- IC50 (PC-3 [19]): 26.4 µM
- IC50 (MIA PaCa-2): > 10 µM
- IC50 (Jurkat): 22 µM
- IC50 (cells): 35.6 µM
- IC50 (HCT-116): > 10 µM
Compound: N#Cc1cccc(Nc2nc3cc(C(=O)O)ccc3c3cnccc23)c1

- IC50 (Casein kinase II): > 0.5 µM
Compound: Cc1cc2c(cc1C(=O)O)nc(Nc1cccc(Cl)c1)c1ccncc12

- IC50 (Casein kinase II): 0.069 µM
Compound: O=C(O)c1ccc2c(c1)nc(Nc1ccc(Oc3ccccc3)cc1)c1ccncc12

- IC50 (K562): 5.9 µM
- IC50 (PC-3 [19]): 17.4 µM
- IC50 (MIA PaCa-2): 8.5 µM
- IC50 (Jurkat): 6.5 µM
- IC50 (cells): 12.9 µM
- IC50 (HCT-116): 9.5 µM
Compound: COc1cccc(Nc2nc3cc(C(=O)O)ccc3c3cnccc23)c1
- IC50 [2]: 10.7 µM

- IC50 (LNCaP): 17.1 µM
- IC50 (BXPC-3): 3.7 µM
- IC50 (A549): 30.2 µM
- IC50 (K562): 3.3 µM
- IC50 (MCF7): 1.4 µM
- IC50 (MDA-MB-231): 11.8 µM
- IC50 (A-375): 7.4 µM
- IC50 (PC-3 [19]): 16.8 µM
- IC50 (MIA PaCa-2): 3.9 µM
- IC50 (Jurkat): 2.8 µM
- IC50 (cells): 4 µM
Compound: C#Cc1cccc(Nc2nc3cc(C(=O)O)ccc3c3cnccc23)c1
- IC50 [2]: 3.7 µM

- IC50 (Casein kinase II): > 0.5 µM
Compound: O=C(O)c1ccc2c(c1)nc(Nc1ccccc1)c1cccnc12
